Assay [1] has as its system P. falciparum Nluc trophozoite-stage parasites. Description: Protein secretion and export. The assay is classed as cell-based, Plasmodium falciparum. As to conditions: 5 h treatment; brefeldin A 5 μg/mL, torin 2 10 nM, M-797 4.8 μM, OGHL250 3.1 μM, WEHI-518 200 nM, C3 1.2 μM, KDU731 300 nM. The essentials:
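Nluc-exporting P. falciparum, synchronized with 5% sorbitol and Percoll, grown in human RBCs at 37 °C under 1% O2/5% CO2; trophozoites at 20–24 hpi treated 5 h with test compound (0.1% DMSO vehicle). Cells differentially lysed to release RBC only, RBC plus PV, or all compartments, and Nluc signal measured in each fraction. Three biological replicates of three technical replicates.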

Assay [2] relates to MMV390048 resistant Dd2 with S743T mutation in PI4KIIIB. The assay is described as follows: 72 h growth assay, [3H]-hypoxanthine incorporation. Format: cell-based, Plasmodium falciparum. As to conditions: 3H-hypoxanthine incorporation assay. The essentials: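 This was a modified [3H]-hypoxanthine incorporation assay over 72 h. It compared parental Dd2 with an MMV390048-resistant Dd2 line carrying PI4KIIIB S743T.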

Assay [3] concerns P. falciparum Hyp1-Nluc late schizonts. Description: 4 h egress assay. The assay is classed as cell-based, Plasmodium falciparum. As to conditions: for 4-Hour Egress EC50: dilution series, DNI = did not inhibit. The essentials: (§1)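 Hyp1-Nluc 3D7 parasites were sorbitol-synchronised, grown to late schizonts and isolated on a 67% Percoll gradient. They were given a 4 h window to egress and invade RBCs in test compound, either at 10× growth EC50 or as a dilution series. Egress was read as Nluc in harvested medium with NanoGlo substrate. Background controls were subtracted from egress and invasion values, then normalised to 0.1% DMSO. Three biological replicates were run, with SD.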

Assay [4] deals with P. falciparum Hyp1-Nluc parasites. The assay is described as follows: 4 h invasion / early ring-stage development assay. The assay is classed as cell-based, Plasmodium falciparum. As to conditions: 4 h treatment at 10× EC50 for growth; for Invasion / early ring-stage development normalized to 0.1% DMSO: then 24 h growth without compound. Put shortly:
as §1

Assay [5] deals with P. falciparum purified merozoites (Nluc parasites). Description: Invasion inhibition assay with purified merozoites. The assay is classed as cell-based, Plasmodium falciparum. As to conditions: heparin 100 μg/mL, C1 4 μM, chloroquine 75 nM. The essentials:
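Purified Nluc merozoites were exposed to test compound for 30 min. Compound was then removed and newly invaded parasites grown for 24 h before Nluc quantification. Controls were heparin (100 μg/mL), C1 (4 μM) and chloroquine (75 nM). Values are relative to DMSO, with three biological replicates.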

The next assay concerns Nluc. Description: Nluc counter screen on parasite lysates. The assay is classed as biochemical. As to conditions: 10x EC50 of growth, 10 min at 37 °C. Put shortly: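 Hyp1-Nluc schizonts at 1% haematocrit and 1–2% parasitaemia were lysed in 1x NanoGlo buffer. Lysates were added to test compound and incubated 10 min at 37 °C. Nluc activity was read by furimazine bioluminescence and normalised to 0.1% DMSO.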
In general terms: Counterscreens check selectivity or assay interference.

For the molecule `CN(C(=O)c1ccn2ncc(-c3ccc(C(N)=O)cc3)c2c1)c1ccc(C#N)cn1` [KDU731], the “Export of Nluc reporter into the RBC compartment relative to DMSO” value in assay [1] was “reduced protein export into the RBC compartment”. Consider `COc1ccc(-c2c(C)nn3c(N)c(C#N)cnc23)cc1OC` [Compound M-797], for which, in assay [1], the “Export of Nluc reporter into the RBC compartment relative to DMSO” value is “significantly reduced export into the RBC compartment”. The “fold resistance of S743T parasites compared to parental Dd2” value in assay [2] is reported as 2 fold. The “4-Hour Egress EC50” value in assay [3] is on record as “did not block egress”. Consider `C[C@H]1CCC/C=C/[C@@H]2C[C@H](O)C[C@H]2[C@H](O)/C=C/C(=O)O1` [brefeldin A], for which the “Export of Nluc reporter into the RBC compartment relative to DMSO” value in assay [1] is given as “significantly reduced export into the RBC compartment”. Take heparin: the “Invasion / early ring-stage development normalized to 0.1% DMSO” value in assay [4] is reported as “almost complete invasion inhibition”. On to `CNS(=O)(=O)c1ccccc1Nc1nc(Nc2ccc(N3CCOCC3)cc2OC)ncc1Br` [OGHL134, Brc1c(nc(nc1)Nc2c(cc(cc2)N3CCOCC3)OC)Nc4c(cccc4)S(=O)(=O)NC], for which, in assay [4], the “Invasion inhibition normalized to 0.1% DMSO” value is below 50% and the “Invasion / early ring-stage development normalized to 0.1% DMSO” value was “borderline”. For `Cn1cc(-c2cnc3[nH]cc(-c4cn(Cc5cccc(F)c5F)nn4)c3c2)cn1` [OGHL169, Fc1c(cccc1Cn2nnc(c2)-c3c[nH]c4ncc(cc43)-c5cn(nc5)C)F], in assay [4], the “Invasion inhibition normalized to 0.1% DMSO” value is listed as below 50% and the “Invasion / early ring-stage development normalized to 0.1% DMSO” value is on record as below 50%. Turning to `CCN(CC)CCCC(C)Nc1ccnc2cc(Cl)ccc12` (stereo not shown) [chloroquine], the “Invasion of purified merozoites relative to 0.1% DMSO (controls)” value in assay [5] is recorded as “had no effect on invasion”.

In the case of `Nc1ccc(-c2ccc3ncc4ccc(=O)n(-c5cccc(C(F)(F)F)c5)c4c3c2)cn1` [torin 2], the “Export of Nluc reporter into the RBC compartment relative to DMSO” value in assay [1] is recorded as “significantly reduced export into the RBC compartment”. For `COc1cc(OC)c(CCNC(=O)c2cn3cc(-c4cc(OCC(=O)O)ccc4OC)nc3s2)c(OC)c1` [OGHL239, s1c3n(cc1C(=O)NCCc2c(cc(cc2OC)OC)OC)cc(n3)-c4c(ccc(c4)OCC(=O)O)OC], the “direct inhibition of Nluc activity in parasite lysates” value in the assay on Nluc is listed as “strongly inhibit Nluc activity”. Turning to `COc1cc(C(=O)N(C)C)ccc1-c1cc2nccc(-c3ccc4ccncc4c3)c2o1` [OGHL250, N(C)(C)C(=O)c1cc(c(cc1)-c5oc2c(nccc2-c4cc3cnccc3cc4)c5)OC], the “Export of Nluc reporter into the RBC compartment relative to DMSO” value in assay [1] is “did not significantly reduce export”. For the same molecule, the “4-Hour Egress EC50” value in assay [3] is “did not inhibit parasite egress”. Regarding `COc1ccc(CNc2nc(-c3ccc(C(=O)O)nc3)nc3sc4c(c23)CCCC4)cc1Cl` [OGHL121, Clc1c(ccc(c1)CNc2nc(nc3sc4c(c32)CCCC4)-c5cnc(cc5)C(=O)O)OC], in assay [4], the “Invasion inhibition normalized to 0.1% DMSO” value is reported as below 50% and the “Invasion / early ring-stage development normalized to 0.1% DMSO” value was “borderline”. For the molecule `CN1CCC(c2cc(-c3ccncc3)c(-c3ccc(F)cc3)[nH]2)CC1` [Compound C1, 4-[2-(4-fluorphenyl)-5-(1-methylpiperidine-4-yl)-1H-pyrrol-3-yl]pyridine], in assay [5], the “Invasion of purified merozoites relative to 0.1% DMSO (controls)” value was “directly inhibited merozoite invasion”. Besides, the “Egress over a 4 h window, compared to 0.1% DMSO control normalized to 100%” value in assay [3] (OGHL compounds at 10× EC50 of growth) was 38%.

The record behind these values is publication PMC10496428 (ACS Infectious Diseases, 2023).
